≈ marks a conversion by molar mass, not a printed value.
Assays:
[1] = Ratio of AUC (0 to 24 hrs) in plasma of healthy human to MIC90 for Streptococcus pneumoniae; format: functional
[2] = Plasma concentration in healthy human at […], po after 4 hrs; format: ADME, organism-based; set-up: route oral
Method in brief: (§1)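 Healthy nonsmoking Japanese men, 20-45 y, given one oral 400 mg suspension dose. Blood drawn at 0-72 h, spun at 1,600 × g for 10 min at 4°C, plasma kept at −20°C. Drug measured by validated LC/MS/MS, linear 0.005-5 μg/ml. Values are mean ± SD, n = 28. Cmax, Tmax and t1/2,z are model-independent; AUC0-24 by trapezoidal method.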

Homo sapiens [3] = experiment: Toxicity in healthy human assessed as lymphocytes count in bronchoalveolar fluid at […], po administered as single dose after 6 hrs; format: organism-based, Lung; set-up: route oral; details: in vivo
Method in brief: (§2)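 Healthy Japanese male never-smokers, aged 20 to 45 years with normal BMI, got one open-label oral 400 mg suspension dose. Four subjects per time group had one fiber-optic bronchoscopic BAL at the assigned post-dose time. The first aliquot was discarded and the last three were pooled. BAL fluid was held on ice and spun at 400 × g for 5 min at 4°C. Pellet cells were counted by hemocytometer, with a differential count on a stained cytocentrifuge preparation.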

[4] = Plasma concentration in healthy human at […], po after 12 hrs; format: ADME, organism-based; set-up: route oral; method in brief: as §1
[5] = Ratio of drug level in alveolar macrophages to plasma in healthy human at 400 mg, po administered as single dose after 4 hrs
[6] = Ratio of AUC (0 to 24 hrs) in […] healthy epithelial lining fluid to MIC90 for Haemophilus influenzae; format: functional
[7] = Cmax in epithelial lining fluid of healthy human at 400 mg, po administered as single dose
[8] = Ratio of drug level in alveolar macrophages to plasma in healthy human at 400 mg, po administered as single dose after 10 hrs
[9] = Ratio of drug level in epithelial lining fluid to plasma in healthy human at […], po administered as single dose after 4 hrs; format: ADME, organism-based; set-up: route oral
Method in brief: (§3)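 For each subject, ELF or AM drug level after the single oral 400 mg dose is divided by the plasma level sampled at the BAL time (2-24 h). Ratios are summarized per four-subject group.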

[10] = Terminal-phase half-life in epithelial lining fluid of healthy human at 400 mg, po administered as single dose; details: read-out: beta t1/2 (converted)
[11] = Ratio of drug level in alveolar macrophages to plasma in healthy human at 400 mg, po administered as single dose after 2 hrs
[12] = Ratio of drug level in alveolar macrophages to plasma in healthy human at 400 mg, po administered as single dose after 12 hrs
[13] = Drug level in alveolar macrophages of healthy human at […], po administered as single dose after 8 hrs; format: ADME, organism-based, Macrophage; set-up: route oral; details: read-out: Drug uptake
Method in brief: (§4)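 One oral 400 mg suspension dose; four volunteers lavaged at each time (2-24 h). Cell pellet from the pooled 2nd-4th aspirates was counted (hemocytometer, stained cytospin differential). Drug in cell suspension measured by HPLC, divided by AM volume assuming 2.42 μl/10^6 cells. Cmax and Tmax are model-independent, based on mean concentrations at each time.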

Homo sapiens [14] = experiment: Toxicity in healthy human assessed as alveolar macrophage count in bronchoalveolar fluid at 400 mg, po administered as single dose after 12 hrs; details: in vivo
[15] = Ratio of AUC (0 to 24 hrs) in […] healthy epithelial lining fluid to MIC90 for Moraxella catarrhalis; format: functional
[16] = AUC (0 to 24 hrs) in plasma of healthy human at 400 mg, po administered as single dose by linear trapezoidal method
[17] = Plasma concentration in healthy human at […], po after 2 hrs; format: ADME, organism-based; set-up: route oral; method in brief: as §1
[18] = Ratio of drug level in epithelial lining fluid to plasma in healthy human at […] administered as single dose after 2 hrs; format: ADME, organism-based; set-up: route oral; details: po; method in brief: as §3
Homo sapiens [19] = experiment: Toxicity in healthy human assessed as alveolar macrophage count in bronchoalveolar fluid at 400 mg, po administered as single dose after 24 hrs; details: in vivo
Homo sapiens [20] = experiment: Toxicity in healthy human assessed as eosinophil count in bronchoalveolar fluid at 400 mg, po administered as single dose after 24 hrs; details: in vivo
[21] = Plasma concentration in healthy human at […], po after 24 hrs; format: ADME, organism-based; set-up: route oral; method in brief: as §1
[22] = Ratio of drug level in epithelial lining fluid to plasma in healthy human at 400 mg, po administered as single dose after 24 hrs
[23] = Drug level in alveolar macrophages of healthy human at […], po administered as single dose after 6 hrs; format: ADME, organism-based, Macrophage; set-up: route oral; details: read-out: Drug uptake; method in brief: as §4
[24] = Tmax in alveolar macrophages of healthy human at 400 mg, po administered as single dose
[25] = Ratio of drug level in alveolar macrophages to plasma in healthy human at 400 mg, po administered as single dose after 24 hrs
[26] = Drug level in epithelial lining fluid of healthy human at […], po administered as single dose after 12 hrs; format: ADME, organism-based; set-up: route oral; details: read-out: Drug uptake
Method in brief: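 Four healthy male volunteers per BAL time (2-24 h) after one oral 400 mg suspension dose. Single bronchoscopic lavage; first aliquot discarded, next three pooled. Supernatant separated at 400 × g, 5 min, 4°C, and drug assayed by LC/MS/MS. ELF level = CBAL × urea plasma/urea BAL, with urea corrected for blood contamination via RBC ratio. PK parameters are model-independent, based on the mean concentration at each time.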

[27] = Ratio of AUC (0 to 24 hrs) in plasma of healthy human to MIC90 for erythromycin-susceptible Staphylococcus aureus; format: functional
[28] = Drug level in alveolar macrophages of healthy human at […], po administered as single dose after 12 hrs; format: ADME, organism-based, Macrophage; set-up: route oral; details: read-out: Drug uptake; method in brief: as §4
[29] = Tmax in plasma of healthy human at 400 mg, po administered as single dose
[30] = Drug level in alveolar macrophages of healthy human at […], po administered as single dose after 4 hrs; format: ADME, organism-based, Macrophage; set-up: route oral; details: read-out: Drug uptake; method in brief: as §4
Homo sapiens [31] = experiment: Toxicity in healthy human assessed as other cellular fractions in bronchoalveolar fluid at […], po administered as single dose after 24 hrs; format: organism-based, Lung; set-up: route oral; details: in vivo; method in brief: as §2
[32] = Drug level in alveolar macrophages of healthy human at […], po administered as single dose after 24 hrs; format: ADME, organism-based, Macrophage; set-up: route oral; details: read-out: Drug uptake; method in brief: as §4
Haemophilus influenzae = experiment: Antimicrobial activity against Haemophilus influenzae; format: functional
[33] = Ratio of AUC (0 to 24 hrs) in […] healthy epithelial lining fluid to MIC90 for Streptococcus pneumoniae; format: functional
[34] = Ratio of drug level in epithelial lining fluid to plasma in healthy human at […], po administered as single dose after 6 hrs; format: ADME, organism-based; set-up: route oral; method in brief: as §3

## CC[C@H]1OC(=O)[C@H](C)C(=O)[C@H](C)[C@@H](O[C@@H]2O[C@H](C)C[C@H](N(C)C)[C@H]2O)[C@@]2(C)C[C@@H](C)/C(=N\C(C)=O)[C@H](C)[C@@H](OC/C(=N\OCc3ccc(-n4cccn4)nc3)CO2)[C@]1(C)O [MODITHROMYCIN]
[1]
  RatioAUC/MIC: 83.6
[2]
  concentration at 4 h: 575 ng/mL
Homo sapiens [3]
  Activity: 13%
[4]
  concentration at 12 h: 424 ng/mL
[5]
  Kp at 4 h: 201
[6]
  RatioAUC/MIC: 26.6
[7]
  Cmax: 16800 ng/mL
[8]
  Kp at 10 h: 260
[9]
  Kp at 4 h: 24.8
[10]
  half-life: 14.8 h
[11]
  Kp at 2 h: 93
[12]
  Kp at 12 h: 406
[13]
  concentration at 8 h: 125000 ng/mL
Homo sapiens [14]
  Activity: 85.9%
[15]
  RatioAUC/MIC: 424.8
[16]
  AUC(0-t) at 24 h: 10500 ng·h/mL
[17]
  concentration at 2 h: 646 ng/mL
[18]
  Kp at 2 h: 26.3
Homo sapiens [19]
  Activity: 89.3%
Homo sapiens [20]
  Activity: 0%
[21]
  concentration at 24 h: 315 ng/mL
[22]
  Kp at 24 h: 21.3
[23]
  concentration at 6 h: 100000 ng/mL
[24]
  Tmax: 12 h
[25]
  Kp at 24 h: 232
[26]
  concentration at 12 h: 5800 ng/mL
[27]
  RatioAUC/MIC: 41.8
[28]
  concentration at 12 h: 176000 ng/mL
[29]
  Tmax: 2.27 h
[30]
  concentration at 4 h: 116000 ng/mL
Homo sapiens [31]
  Activity: 0%
[32]
  concentration at 24 h: 68000 ng/mL
Haemophilus influenzae
  MIC90: 8 µg/mL (≈ 9.51 µM)
[33]
  RatioAUC/MIC: 1699.2
[34]
  Kp at 6 h: 27

— ChEMBL document CHEMBL1240362, “Intrapulmonary pharmacokinetics of S-013420, a novel bicyclolide antibacterial, in healthy Japanese subjects” (Antimicrob Agents Chemother, 2010)
